In article PMC6690775 (FEBS letters, 2019):
Like-named read-outs stand apart in the source and are kept apart here.

Assays:
mortalin-NBD [1] = target: T1, mortalin-NBD (Homo sapiens, UniProt P38646); test: Competitive inhibition of ATPase activity; assay type: biochemical; details: for inhibition of ATP hydrolysis of mortalin-NBD (in words): compared with ADP
How it was run: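 Human mortalin-NBD (residues 52–431) was expressed in E. coli Rosetta2(DE3) with a TEV-cleaved His6 tag, then purified by Ni, size-exclusion and Blue columns. Enzyme in binding buffer (HEPES pH 7.8, MgCl2, KCl) was mixed with PNP/MESG and inhibitor at 0–3 mM. ATP was added to 50 μM final, and A360 was read every minute for 60 min at 25 °C, in triplicate, minus no-enzyme control. IC50 came from a one-site logIC50 fit. Kiapp came from a Morrison fit constrained by Et 1 μM, ATP 50 μM and a previously determined KM.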

Hsp70-NBD [2] = target: T2, Hsp70-NBD (Homo sapiens, UniProt P0DMV8); test: ITC binding of modified ADP analogues to Hsp70-NBD; details: for ΔΗ: binding enthalpy change; for ΔS: binding entropy change
T2 sequence (P0DMV8 1-381): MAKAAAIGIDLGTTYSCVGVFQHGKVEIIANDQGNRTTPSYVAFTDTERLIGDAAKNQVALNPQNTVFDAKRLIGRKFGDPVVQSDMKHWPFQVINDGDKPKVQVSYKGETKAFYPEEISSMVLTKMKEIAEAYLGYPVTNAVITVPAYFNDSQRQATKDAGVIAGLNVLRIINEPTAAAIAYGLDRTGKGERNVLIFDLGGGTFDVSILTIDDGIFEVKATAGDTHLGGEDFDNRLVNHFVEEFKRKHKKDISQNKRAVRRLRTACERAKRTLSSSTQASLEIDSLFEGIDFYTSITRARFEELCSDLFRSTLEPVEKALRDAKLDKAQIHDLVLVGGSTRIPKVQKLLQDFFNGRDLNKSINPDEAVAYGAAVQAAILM

mortalin-NBD [3] = target: T1, mortalin-NBD; test: ITC binding of modified ADP analogues to mortalin-NBD; details: for ΔΗ: binding enthalpy change; for ΔS: binding entropy change
Hsp70-NBD [4] = target: T2, Hsp70-NBD; test: Competitive inhibition of ATPase activity; assay type: biochemical
How it was run: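 Human Hsp70-NBD (residues 1–381) was expressed in E. coli Rosetta2(DE3) with a TEV-cleaved His6 tag and purified by Ni, size-exclusion and Blue columns. Phosphate release (EnzChek; PNP 0.2 U, MESG 0.2 μM) was measured with inhibitor at 0–3 mM and ATP 50 μM final. A360 was read each minute for 60 min at 25 °C in triplicate, minus no-enzyme control. IC50 came from a one-site logIC50 fit of fractional activity; Kiapp came from a Morrison fit of V0.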

Hsc70-NBD [5] = target: T3, Hsc70-NBD (Homo sapiens, UniProt P11142); test: ITC binding of modified ADP analogues to Hsc70-NBD; details: for ΔΗ: binding enthalpy change; for ΔS: binding entropy change
T3 sequence (P11142 1-385): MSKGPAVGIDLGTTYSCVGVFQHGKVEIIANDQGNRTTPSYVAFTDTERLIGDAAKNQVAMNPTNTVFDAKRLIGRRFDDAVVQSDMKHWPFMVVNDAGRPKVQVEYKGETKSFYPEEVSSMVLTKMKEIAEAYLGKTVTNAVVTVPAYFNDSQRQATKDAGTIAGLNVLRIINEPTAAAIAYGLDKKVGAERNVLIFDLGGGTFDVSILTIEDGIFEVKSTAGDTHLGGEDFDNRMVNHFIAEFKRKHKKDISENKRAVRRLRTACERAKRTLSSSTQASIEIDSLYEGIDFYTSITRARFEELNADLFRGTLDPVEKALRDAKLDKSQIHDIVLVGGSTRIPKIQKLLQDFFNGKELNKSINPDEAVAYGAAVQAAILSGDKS

Hsc70-NBD [6] = target: T3, Hsc70-NBD; test: Competitive inhibition of ATPase activity; assay type: biochemical
How it was run: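 PNP/MESG coupling (0.2 U, 0.2 μM, 10 min, 25 °C); ATP at 50 μM final started reaction; A360 read each minute for 60 min, 25 °C; triplicates minus no-enzyme control. IC50 from one-site logIC50 fit of fractional activity; Kiapp from Morrison fit constrained by prior KM.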

mortalin-NBD [7] = target: T1, mortalin-NBD; details: previously reported; cited from earlier work
[8] = read-out: KIapp, mortalin-NBD 1 μM, ATP 50 μM, 25 °C, Morrison fit
[9] = mortalin-NBD, ITC Kd relative to ADP

T1 sequence (P38646 52-431): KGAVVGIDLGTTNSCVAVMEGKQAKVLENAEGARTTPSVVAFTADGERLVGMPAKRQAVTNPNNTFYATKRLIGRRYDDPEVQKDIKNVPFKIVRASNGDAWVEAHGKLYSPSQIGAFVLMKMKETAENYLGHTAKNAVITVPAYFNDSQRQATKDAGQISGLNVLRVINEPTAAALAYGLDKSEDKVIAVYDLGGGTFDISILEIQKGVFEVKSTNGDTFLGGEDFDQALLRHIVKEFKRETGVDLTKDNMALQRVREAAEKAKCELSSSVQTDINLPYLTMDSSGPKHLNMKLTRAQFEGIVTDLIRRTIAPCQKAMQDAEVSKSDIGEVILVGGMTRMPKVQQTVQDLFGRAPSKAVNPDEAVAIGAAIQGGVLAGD

| SMILES | inhibition of ATP hydrolysis of mortalin-NBD (in words) (mortalin-NBD [1]) | ΔΗ (mortalin-NBD [3]; ITC, 25 °C, mortalin-NBD) | ΔS (mortalin-NBD [3]; ITC, 25 °C, mortalin-NBD) | affinity tighter than ADP (mortalin-NBD [3]; [9]) | IC50 (mortalin-NBD [1]) | Ki (mortalin-NBD [1]) | Kd (mortalin-NBD [3]) | Kd (Hsp70-NBD [2]) | ΔΗ (Hsp70-NBD [2]; ITC, 25 °C, Hsp70-NBD) | ΔS (Hsp70-NBD [2]; ITC, 25 °C, Hsp70-NBD) | IC50 (Hsp70-NBD [4]) | Ki (Hsp70-NBD [4]) | Kd (Hsc70-NBD [5]) | ΔΗ (Hsc70-NBD [5]; ITC, 25 °C, Hsc70-NBD) | ΔS (Hsc70-NBD [5]; ITC, 25 °C, Hsc70-NBD) | IC50 (Hsc70-NBD [6]) | Ki (Hsc70-NBD [6]) | also measured |
| --- | --- | --- | --- | --- | --- | --- | --- | --- | --- | --- | --- | --- | --- | --- | --- | --- | --- | --- |
| Nc1nc(Cl)nc2c1ncn2[C@@H]1O[C@H](COP(=O)(O)OP(=O)(O)O)[C@@H](O)[C@H]1O [2-Cl ADP] | more effectively compared to ADP | -4.54 ± 0.172 kcal/mol | 45.4 ± 3.04 J/mol·K | ~ 3 fold | – | – | – | – | – | – | – | – | – | – | – | – | – | Ki (mortalin-NBD [1]; [8]): 45.1 ± 2.42 µM; binding to Hsp70-NBD (in words) (Hsp70-NBD [2]; ITC): did not yield data that could be fitted; Kd (mortalin-NBD [3]; ITC, 25 °C, mortalin-NBD): 1.77 µM; inhibition of Hsp70-NBD (in words) (Hsp70-NBD [4]): no reliably demonstrable inhibition; binding to Hsc70-NBD (in words) (Hsc70-NBD [5]; ITC): did not yield data that could be fitted; inhibition of Hsc70-NBD (in words) (Hsc70-NBD [6]): no reliably demonstrable inhibition |
| CSc1nc(N)c2ncn([C@@H]3O[C@H](COP(=O)(O)OP(=O)(O)O)[C@@H](O)[C@H]3O)c2n1 [2-MeS ADP, 2-methylthio-adenosine-5’-diphosphate] | – | -2.96 ± 0.865 kcal/mol | 54.5 ± 16.5 J/mol·K | – | 902 µM | 523 ± 98.3 µM | 9.81 µM | – | – | – | – | – | – | – | – | – | – | binding to Hsp70-NBD (in words) (Hsp70-NBD [2]; ITC): did not yield data that could be fitted; decrease in affinity compared to ADP (mortalin-NBD [3]; [9]): ~2 fold; inhibition of Hsp70-NBD (in words) (Hsp70-NBD [4]): no reliably demonstrable inhibition; binding to Hsc70-NBD (in words) (Hsc70-NBD [5]; ITC): did not yield data that could be fitted; inhibition of Hsc70-NBD (in words) (Hsc70-NBD [6]): no reliably demonstrable inhibition |
| Cc1cccc(CNc2ncnc3c2ncn3[C@@H]2O[C@H](COP(=O)(O)OP(=O)(O)O)[C@@H](O)[C@H]2O)c1 [6-(3-MeBn) ADP, N6-(3-methylbenzyl)adenosine-5’-diphosphate] | – | -3.13 ± 0.0545 kcal/mol | 50.2 ± 1.73 J/mol·K | – | 1430 µM | 675 ± 99.4 µM | 11.4 µM | 0.252 µM | -4.787 ± 0.225 kcal/mol | 58.44 ± 3.96 J/mol·K | 1870 µM | 1300 ± 148 µM | 3.35 µM | -10.22 ± 0.906 kcal/mol | −41.10 ± 12.94 J/mol·K | 8040 µM | 682 ± 179 µM | – |
| O=P(O)(O)OP(=O)(O)OC[C@H]1O[C@@H](n2cnc3c(NCc4ccccc4)ncnc32)[C@H](O)[C@@H]1O [6-Bn ADP, N6-benzyladenosine-5’-diphosphate] | more effectively compared to ADP | -2.99 ± 0.839 kcal/mol | 61.8 ± 12.1 J/mol·K | ~ 1.5 fold | 119 µM | 86.5 ± 10.3 µM | 3.52 µM | 2.16 µM | -3.941 ± 1.02 kcal/mol | 53.04 ± 14.20 J/mol·K | 2330 µM | 1610 ± 137 µM | 0.159 µM | -4.077 ± 0.0645 kcal/mol | 72.13 ± 2.77 J/mol·K | 1470 µM | 295 ± 67.2 µM | – |
| O=P(O)(O)OP(=O)(O)OC[C@H]1O[C@@H](n2cnc3c(NCc4ccco4)ncnc32)[C@H](O)[C@@H]1O [6-Fu ADP, N6-furfuryladenosine-5’-diphosphate] | – | -5.04 ± 0.277 kcal/mol | 28.7 ± 6.85 J/mol·K | – | 558 µM | 565 ± 49.6 µM | 5.84 µM | 4.27 µM | -2.395 ± 0.562 kcal/mol | 68.77 ± 8.28 J/mol·K | 3240 µM | 1860 ± 172 µM | 8.7 µM | -5.457 ± 0.514 kcal/mol | 19.22 ± 5.06 J/mol·K | 6780 µM | 723 ± 179 µM | – |
| O=P(O)(O)OP(=O)(O)OC[C@H]1O[C@@H](n2cnc3c(NCCc4ccccc4)ncnc32)[C@H](O)[C@@H]1O [6-PheEt ADP, N6-(2-phenylethyl)adenosine-5’-diphosphate] | more effectively compared to ADP | -8.1 ± 0.495 kcal/mol | −10.4 ± 5.17 J/mol·K | ~ 1.25 fold | 173 µM | 97.3 ± 9.96 µM | 4.19 µM | 0.143 µM | -10.8 ± 0.208 kcal/mol | −22.97 ± 3.25 J/mol·K | 3120 µM | 1160 ± 189 µM | 0.237 µM | -4.316 ± 0.022 kcal/mol | 65.31 ± 1.22 J/mol·K | 2100 µM | 445 ± 101 µM | – |
| O=P(O)(O)OP(=O)(O)OC[C@H]1O[C@@H](n2cnc3c(NC4CCCCC4)ncnc32)[C@H](O)[C@@H]1O [6-cHe ADP, N6-cyclohexyladenosine-5’-diphosphate] | weakest inhibition | -5.28 ± 0.0693 kcal/mol | 18.84 ± 0.87 J/mol·K | – | 1600 µM | 733 ± 82.1 µM | 14.1 µM | 0.199 µM | -4.967 ± 0.146 kcal/mol | 57.67 ± 0.64 J/mol·K | 2490 µM | 1240 ± 164 µM | 0.357 µM | -6.006 ± 0.562 kcal/mol | 37.74 ± 7.36 J/mol·K | 2230 µM | 622 ± 183 µM | – |
| Nc1ncnc2c1ncn2[C@@H]1O[C@H](COP(=O)(O)OP(=O)(O)O)[C@@H](O)[C@H]1O [ADP, reference compound] | – | -6.52 ± 0.308 kcal/mol | 9.36 ± 4.48 J/mol·K | – | – | – | – | – | -5.731 ± 0.203 kcal/mol | 60.54 ± 3.65 J/mol·K | – | – | – | -7.359 ± 0.022 kcal/mol | 34.19 ± 1.55 J/mol·K | – | – | Ki (mortalin-NBD [1]; [8]): 353 ± 36.2 µM; Kd (Hsp70-NBD [2]; ITC, 25 °C, Hsp70-NBD): 0.0435 µM; Kd (mortalin-NBD [7]): 5.3 ± 0.106 µM; log IC50 (Hsp70-NBD [4]; Hsp70-NBD, ATP 50 μM, one-site logIC50 fit): 2.697 ± 0.091; Ki (Hsp70-NBD [4]; read-out: KIapp, Hsp70-NBD, ATP 50 μM, Morrison fit, ~ denotes ambiguous data): 440 ± 47.8 µM; Kd (Hsc70-NBD [5]; ITC, 25 °C, Hsc70-NBD): 0.0665 µM; log IC50 (Hsc70-NBD [6]; Hsc70-NBD, ATP 50 μM, one-site logIC50 fit): 2.734 ± 0.117; Ki (Hsc70-NBD [6]; read-out: KIapp, Hsc70-NBD, ATP 50 μM, Morrison fit, ~ denotes ambiguous data): 239 ± 32.2 µM |
